Results as given in paper PMC10008514 (Chemical communications (Cambridge, England), 2023).
Entries after “also recorded” stand apart in the source; their conditions may differ. Where two headings read alike, the source gives them in different places.

How the values were obtained:
hCAII = settings: read-out: Ki hCAII; reported inhibitor; cited from earlier work
[1] = Reaction with L-cysteine methyl ester; type: physicochemical; settings: equimolar 13, 24 h, 10% acetonitrile 90% water, pH 7.4, 1.25 mM
Method in brief: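 Test compound and L-cysteine methyl ester were mixed in equimolar amounts at a final concentration of 1.25 mM. The solvent was 10% acetonitrile and 90% water at pH 7.4. The mixture was incubated for 24 h before analysis.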

[2] = target: T1, matrix metalloproteinase-2 (MMP-2) (Homo sapiens, UniProt P08253); experiment: MMP-2 inhibition assay; type: biochemical
T1 sequence (P08253 110-660): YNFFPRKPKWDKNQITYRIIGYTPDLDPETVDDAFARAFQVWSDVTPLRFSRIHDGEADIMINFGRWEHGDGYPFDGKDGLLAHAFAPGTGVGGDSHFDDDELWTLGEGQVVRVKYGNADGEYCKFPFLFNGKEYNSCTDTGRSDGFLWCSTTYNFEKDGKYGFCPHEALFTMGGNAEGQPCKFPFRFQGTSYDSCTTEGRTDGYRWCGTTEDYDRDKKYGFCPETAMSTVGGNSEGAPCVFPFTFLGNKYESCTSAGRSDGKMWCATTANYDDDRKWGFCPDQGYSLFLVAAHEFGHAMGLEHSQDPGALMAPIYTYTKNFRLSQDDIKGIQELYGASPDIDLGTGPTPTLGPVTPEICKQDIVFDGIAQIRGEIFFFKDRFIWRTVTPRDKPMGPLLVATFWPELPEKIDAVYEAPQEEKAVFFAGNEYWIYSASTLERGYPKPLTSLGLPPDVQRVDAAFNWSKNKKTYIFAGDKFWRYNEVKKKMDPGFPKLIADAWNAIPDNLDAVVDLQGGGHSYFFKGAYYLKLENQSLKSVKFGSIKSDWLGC

Reactivity with DTNB = type: physicochemical; settings: compound:DTNB 1:10, incubation 90 min, absorbance 412 nm
[3] = target: human carbonic anhydrase II (hCAII) (Homo sapiens, UniProt P00918); experiment: hCAII inhibition assay; type: biochemical

S=c1[nH]c2ccccc2o1 [Compound 1, benzo[d]oxazole-2-(3H)-thione]
Ki (hCAII): 0.97 µM
Reactivity with L-cysteine methyl ester (13), disulfide formation by HPLC [1]: most stable compounds
IC50 ([2]; read-out: IC50 MMP-2, ± 95% confidence interval): > 200 µM
Percent reactivity (conversion) with DTNB (Reactivity with DTNB): most stable compounds
IC50 ([3]; read-out: IC50 hCAII, ± 95% confidence interval): > 200 µM
IC50 hCAII ([3]; ± 95% confidence interval): not active

S=C1Cc2ccccc2N1 [Compound 5, 2-indolinethione]
Reactivity with L-cysteine methyl ester (13), disulfide formation by HPLC [1]: stable in the presence of 13
IC50 [2]: 76.6 ± 4.26 µM
IC50 [3]: 3.42 ± 0.34 µM

Oc1ccccc1S [Compound 11, 2-mercaptophenol, reference compound]
Ki (hCAII): 0.63 µM
Reactivity with L-cysteine methyl ester (13), disulfide formation by HPLC [1]: generate disulfide products with 13
IC50 [2]: > 200 µM
Percent reactivity (conversion) with DTNB (Reactivity with DTNB): essentially quantitative conversion; also recorded: essential quantitative disulfide formation
IC50 [3]: 19.4 ± 5.15 µM

C[C@H](CS)C(=O)N1CCC[C@H]1C(=O)O [Compound 12, captopril]
Percent reactivity (conversion) with DTNB (Reactivity with DTNB): essentially quantitative conversion; also recorded: essential quantitative disulfide formation
